# Published values of several laboratories.
# Lines come from different studies, so protocols differ.
# Target: Calcium/calmodulin-dependent protein kinase type 1D (CAMK1D, Homo sapiens, UniProt Q8IU85)
Structure (SMILES),effect on,technique,tested at,remaining binding [%]
COc1cnc(Nc2cccc(S(N)(=O)=O)c2)nc1N1CCN(c2ccccc2)C(=O)C1,binding,competition with immobilised ligand,1 µM,99
CNC(=O)Nc1ccc2c(c1)[C@@]1(CC2)OC(=O)N(CC(=O)N(Cc2ccc(F)cc2)[C@@H](C)C(F)(F)F)C1=O,cell-free assay,competition with immobilised ligand,1 µM,100
N[C@H]1CCN(c2nccc(-c3cnn4ncccc34)n2)C1,binding,,1 µM,91
CN([C@@H]1CCc2c(CC(=O)O)c3cc(S(C)(=O)=O)ccc3n2C1)S(=O)(=O)c1ccc(F)cc1,cell-free assay,competition with immobilised ligand,1 µM,99
CN(c1nccc(-c2cnn3ncccc23)n1)C1CC1,binding,,1 µM,100
O=C(NCCCN1CCOCC1)c1ccc(Nc2ncc(Cl)c(-c3ccc(Cl)s3)n2)cc1,binding,competition with immobilised ligand,1 µM,44
O=C(NCC1CCOCC1)c1n[nH]cc1NC(=O)c1c(F)cccc1F,binding,competition with immobilised ligand,1 µM,96
CCN1CCN(Cc2ccc(C(=O)Nc3ccc(C)c(Oc4ccc5c(c4)CC(=O)N5)c3)cc2C(F)(F)F)CC1,binding,competition with immobilised ligand,1 µM,52
CC1CCCN1c1nccc(-c2cnn3ncccc23)n1 (stereo not shown),binding,,1 µM,100
CNC(=O)c1ccc(Nc2ncc(C(F)(F)F)c(NCc3nccnc3N(C)S(C)(=O)=O)n2)cc1,cell-free assay,competition with immobilised ligand,0.1 µM,100
CNC(=O)[C@@H]1CC[C@@H](n2c(-c3ccc4cnccc4c3)nc3ccc(C(=O)NCc4cccc(C(N)=O)c4)cc32)C1,binding,competition with immobilised ligand,1 µM,100
O=S(=O)(NC1CCC(c2cc(F)ccc2F)(S(=O)(=O)c2ccc(Cl)cc2)CC1)C(F)(F)F (stereo not shown),cell-free assay,competition with immobilised ligand,1 µM,79
Cc1cnc(Nc2ccc(C(=O)N3CCC(N4CCCC4)CC3)cc2)nc1-c1cc2ccccc2s1,binding,competition with immobilised ligand,1 µM,8.3
Nc1ncc2c(n1)-c1c([nH]c3ccc(C#CC4CC4)cc13)CCCC2,binding,competition with immobilised ligand,1 µM,100
C[C@H]1CCN(c2nccc(-c3cnn4ncccc34)n2)C1,binding,,1 µM,95
COc1ccc2c(c1)O[C@@H](c1ccc(OC)c(OC)c1)C[C@H]2NC(=O)C1(c2ccc3c(c2)OC(F)(F)O3)CC1,cell-free assay,competition with immobilised ligand,1 µM,94
c1cnn2ncc(-c3ccnc(N4CCC45COC5)n3)c2c1,binding,,1 µM,89
FC(F)(F)Oc1cccc(-c2cnc3ccc(-c4ccncc4)nn23)c1,cell-free assay,competition with immobilised ligand,5 µM,67
O=C(N1CCS(=O)(=O)CC1)N1C[C@H](c2ccc(OC(F)(F)F)cc2)C[C@H](c2nc(C3CC3)no2)C1,cell-free assay,competition with immobilised ligand,1 µM,91
O=C(c1ccc(Nc2ncc(Cl)c(-c3cc4ccccc4s3)n2)cc1)N1CCC(N2CCCC2)CC1,binding,competition with immobilised ligand,1 µM,29
CN(C)c1nccc(-c2cnn3ncccc23)n1,binding,,1 µM,100
c1cncc(-c2cccc(Nc3nccc(NC4CCCCC4)n3)c2)c1,binding,competition with immobilised ligand,10 µM,72
